Assay results taken from ChEMBL document CHEMBL1687928, “Discovery, optimization, and pharmacological characterization of novel heteroaroylphenylureas antagonists of C-C chemokine ligand 2 function” (J Med Chem, 2011).
The source made the active and inactive calls. The rule behind the calls is not given here.

Columns and labels:
THP-1 = assay: Cytotoxicity against human THP1 cells; format: cell-based
[1] = biological target: C-C chemokine receptor type 2 (Homo sapiens) (UniProt P41597); format: cell-based; conditions: THP-1
[2] = biological target: C-C chemokine receptor type 2 (Homo sapiens) (UniProt P41597); format: cell-based; conditions: HEK293
[3] = biological target: C-C chemokine receptor type 2 (Homo sapiens) (UniProt P41597); assay: Antagonist activity at CCR2 in human THP1 cells assessed as inhibition of CCL2-induced calcium flux; format: functional, cell-based; conditions: THP-1
How it was run: (§1)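 THP-1 cells in serum-free RPMI 1640 were loaded with 3 μM Fluo-3AM plus 0.1% F127 for 30 min at 37 °C. After washing, cells were resuspended at 5 × 10^6 cells/mL and kept at room temperature. They were pretreated 30 min with compound or DMSO, then stimulated with 100 ng/mL hCCL2. Fluorescence was read by flow cytometry at baseline for 15 s, then from 20 to 120 s. Inhibition is given as % of DMSO control.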

[4] = biological target: C-C chemokine receptor type 2 (Homo sapiens) (UniProt P41597); assay: Antagonist activity at CCR2 in human THP1 cells assessed as inhibition of CCL2-induced calcium flux at 50 uM; format: functional, cell-based; conditions: THP-1; how it was run: as §1

Chain of C-C chemokine receptor type 2 (Homo sapiens) (P41597 whole entry, looked up): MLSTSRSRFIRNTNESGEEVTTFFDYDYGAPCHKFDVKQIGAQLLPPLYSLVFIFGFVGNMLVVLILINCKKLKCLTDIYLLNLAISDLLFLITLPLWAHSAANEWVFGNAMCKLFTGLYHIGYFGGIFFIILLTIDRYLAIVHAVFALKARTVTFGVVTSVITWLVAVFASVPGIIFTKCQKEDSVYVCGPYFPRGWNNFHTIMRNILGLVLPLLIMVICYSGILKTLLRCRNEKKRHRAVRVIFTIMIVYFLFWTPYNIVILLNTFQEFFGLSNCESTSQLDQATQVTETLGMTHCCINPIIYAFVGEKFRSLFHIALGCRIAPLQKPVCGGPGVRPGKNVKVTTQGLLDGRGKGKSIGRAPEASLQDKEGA

Activity [1]: inactive
Activity [2]: inactive
Activity [3]: Dose-dependent effect
Activity [4]: Active
Compound: O=C(NC(=O)c1ccc2c(c1)OCO2)Nc1ccc(O)c(Cl)c1
CC50 (THP-1): > 50 µM
